Structures are written as SMILES.

Drawing on ChEMBL document CHEMBL1129034, “Novel N6-(substituted-phenylcarbamoyl)adenosine-5'-uronamides as potent agonists for A3 adenosine receptors” (J Med Chem, 1996), this text covers Ki and Selectivity for 22 compounds.

One assay addresses T1, Adenosine receptor A1 (Rattus norvegicus, UniProt P25099).
T1 sequence (P25099 whole entry): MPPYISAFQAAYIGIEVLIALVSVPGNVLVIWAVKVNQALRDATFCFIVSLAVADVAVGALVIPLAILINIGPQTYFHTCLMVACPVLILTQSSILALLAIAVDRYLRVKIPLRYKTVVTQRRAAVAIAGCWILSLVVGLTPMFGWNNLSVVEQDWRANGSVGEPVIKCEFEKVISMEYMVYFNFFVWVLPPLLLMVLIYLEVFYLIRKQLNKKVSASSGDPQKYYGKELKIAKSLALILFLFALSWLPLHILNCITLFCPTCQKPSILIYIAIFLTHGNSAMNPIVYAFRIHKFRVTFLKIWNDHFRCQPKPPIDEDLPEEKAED
The experiment in a line: Displacement of [3H]CHA from Adenosine A1 receptor in rat brain homogenates. It counts as tissue-based. On the technique in general: Loss of bound radioactivity is the signal in a displacement assay; it reports binding, not function.

A further assay deals with Adenosine receptor A2a (Rattus norvegicus, UniProt P30543). The experiment in a line: Displacement of [3H]-CGS- 21680 from Adenosine A2A receptor in rat striatal homogenates. Put shortly: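 Rat striatal homogenates labelled with [3H]CGS 21680 for A2A; IC50 by probit analysis over at least six concentrations, Ki via Cheng-Prusoff using Kd 18.5 nM; n = 3-4, Ki ± SEM in nM.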

A further assay addresses T2, Adenosine receptor A3 (Rattus norvegicus, UniProt P28647).
T2 sequence (P28647 whole entry): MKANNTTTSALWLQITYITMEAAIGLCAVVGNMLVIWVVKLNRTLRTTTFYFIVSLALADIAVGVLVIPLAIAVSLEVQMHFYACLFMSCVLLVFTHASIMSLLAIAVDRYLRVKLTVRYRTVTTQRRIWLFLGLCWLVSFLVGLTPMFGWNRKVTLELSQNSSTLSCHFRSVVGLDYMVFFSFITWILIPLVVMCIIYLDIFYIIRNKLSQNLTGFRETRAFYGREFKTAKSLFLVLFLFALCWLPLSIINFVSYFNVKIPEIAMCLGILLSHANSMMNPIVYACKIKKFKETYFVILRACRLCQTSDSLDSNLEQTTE
The experiment in a line: Displacement of [125I]AB-MECA from cloned rat Adenosine A3 receptor in stably transfected CHO cells. The class given is cell-based. A digest of the protocol:
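Membranes from CHO cells stably expressing rat A3 receptor, labelled with [125I]AB-MECA; IC50 by probit analysis from at least six concentrations, converted to Ki by Cheng-Prusoff with Kd 1.48 nM; n = 3, Ki ± SEM in nM.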

In assay [1] the target is Adenosine receptors; A1 & A3 (Rattus norvegicus) (UniProt P25099+P28647). The experiment in a line: Selectivity, ratio between A1 receptor binding affinity / A3 receptor binding affinity. The class given is protein assay.
The target of assay [2] is Adenosine receptor A2a and A3 (Rattus norvegicus) (UniProt P30543+P28647). The experiment in a line: Selectivity, ratio between A2A receptor binding affinity / A3 receptor binding affinity. The class given is protein assay.
Chain of Adenosine receptor A2a and A3 (Rattus norvegicus) (P30543 whole entry, looked up, one chain of several): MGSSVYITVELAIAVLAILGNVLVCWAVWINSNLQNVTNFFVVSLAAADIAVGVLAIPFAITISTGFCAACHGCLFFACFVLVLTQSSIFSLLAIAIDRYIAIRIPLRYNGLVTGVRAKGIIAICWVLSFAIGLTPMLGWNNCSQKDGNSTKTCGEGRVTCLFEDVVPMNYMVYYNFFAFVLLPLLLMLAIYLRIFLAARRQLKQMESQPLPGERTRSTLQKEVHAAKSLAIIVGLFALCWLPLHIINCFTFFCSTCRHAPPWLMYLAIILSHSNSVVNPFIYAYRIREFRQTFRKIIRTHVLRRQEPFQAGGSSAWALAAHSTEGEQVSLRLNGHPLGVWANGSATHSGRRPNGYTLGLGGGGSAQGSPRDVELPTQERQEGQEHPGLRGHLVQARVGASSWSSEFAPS

Chain of Adenosine receptor A2a (P30543 whole entry): as the sequence (P30543 whole entry, looked up, one chain of several) above

The term Ki denotes a measure of affinity in units of concentration, obtained from inhibition or displacement. Lower therefore signals higher affinity. On to `CCNC(=O)[C@H]1O[C@@H](n2cnc3c(NC(=O)Nc4ccc(OC)cc4)ncnc32)[C@H](O)[C@@H]1O`, for which the Ki on Adenosine receptor A1 was determined as 33 nM; at Adenosine receptor A2a it was 3360 nM; on Adenosine receptor A3 it was 6.6 nM. The Selectivity in assay [1] came to 4.9; in assay [2], 510.
For `CNC(=O)[C@H]1O[C@@H](n2cnc3c(NC(=O)Nc4ccc(OC)cc4)ncnc32)[C@H](O)[C@@H]1O`, in that order: 491 nM, 8750 nM, 56 nM, 8.8 and 160.
Consider `CCNC(=O)[C@H]1O[C@@H](n2cnc3c(NC(=O)Nc4ccc(Cl)cc4)ncnc32)[C@H](O)[C@@H]1O`, for which the results for the Ki on Adenosine receptor A1, on Adenosine receptor A2a and on Adenosine receptor A3 were 72 nM, 1490 nM and 114 nM, respectively. Also, the Selectivity is 0.6 in assay [1] and 13 in assay [2].
Turning to `CCNC(=O)[C@H]1O[C@@H](n2cnc3c(NC(=O)Nc4ccccc4I)ncnc32)[C@H](O)[C@@H]1O`, the Ki on Adenosine receptor A1 turned out to be 179 nM; at Adenosine receptor A2a it was 440 nM; at Adenosine receptor A3, 32 nM. Also, the results for the Selectivity in assay [1] and in assay [2] were 5.6 and 14, respectively.
For `CCNC(=O)[C@H]1OC(n2cnc3c(NC(=O)Nc4cccc(C(F)(F)F)c4)ncnc32)[C@H](O)[C@@H]1O` (some centres undefined), in that order: 700 nM, 2300 nM, 77 nM, 9.1 and 30.
As for `CCNC(=O)[C@H]1O[C@@H](n2cnc3c(NC(=O)Nc4ccccc4OC)ncnc32)[C@H](O)[C@@H]1O`, the Ki at Adenosine receptor A1 turned out to be 73 nM; at Adenosine receptor A2a, 1160 nM; on Adenosine receptor A3, 30 nM. In addition, the Selectivity worked out at 2.4 in assay [1] and 38 in assay [2].
For `CCNC(=O)[C@H]1O[C@@H](n2cnc3c(NC(=O)Nc4ccccc4F)ncnc32)[C@H](O)[C@@H]1O`, in that order: 77 nM, 528 nM, 34 nM, 2.2 and 15.
For `CCNC(=O)[C@H]1O[C@@H](n2cnc3c(NC(=O)NC(C)(C)C)ncnc32)[C@H](O)[C@@H]1O`, in that order: 1440 nM, 3670 nM, 1930 nM, 0.75 and 1.9.
On to `CCNC(=O)[C@H]1O[C@@H](n2cnc3c(NC(=O)Nc4ccccc4Cl)ncnc32)[C@H](O)[C@@H]1O`, for which the Ki stood at 111 nM on Adenosine receptor A1, 1340 nM at Adenosine receptor A2a and 7.4 nM at Adenosine receptor A3. Moreover, the Selectivity in assay [1] came to 15; in assay [2] it was 180.
`CCNC(=O)[C@H]1O[C@@H](n2cnc3c(NC(=O)Nc4cccc(OC)c4)ncnc32)[C@H](O)[C@@H]1O`: the Ki on Adenosine receptor A1 was determined as 113 nM; at Adenosine receptor A2a, 3860 nM; at Adenosine receptor A3 it was 42 nM. Also, the Selectivity in assay [1] was 2.7; in assay [2], 92.
In the same order, the values of `CCNC(=O)[C@H]1O[C@@H](n2cnc3c(NC(=O)Nc4cccc(Cl)c4)ncnc32)[C@H](O)[C@@H]1O` are 45 nM, 420 nM, 4.4 nM, 10 and 96.
In the same order, the values of `CCCCCCCCNC(=O)Nc1ncnc2c1ncn2[C@@H]1O[C@H](C(=O)NCC)[C@@H](O)[C@H]1O` are 448 nM, 3070 nM, 326 nM, 1.4 and 9.4.
On to `CCNC(=O)[C@H]1O[C@@H](n2cnc3c(NC(=O)Nc4ccccc4)ncnc32)[C@H](O)[C@@H]1O`, for which the Ki on Adenosine receptor A1 is 110 nM; on Adenosine receptor A2a, 5360 nM; on Adenosine receptor A3, 39 nM. Also, the values for the Selectivity in assay [1] and in assay [2] were 2.8 and 140, respectively.
For `CCNC(=O)[C@H]1O[C@@H](n2cnc3c(NC(=O)Nc4cccc(Br)c4)ncnc32)[C@H](O)[C@@H]1O`, in that order: 252 nM, 286 nM, 275 nM, 0.9 and 1.
For `CCNC(=O)[C@H]1O[C@@H](n2cnc3c(NC(=O)Nc4cccc(F)c4)ncnc32)[C@H](O)[C@@H]1O`, in that order: 103 nM, 611 nM, 39 nM, 2.6 and 16.
In the same order, the values of `CNC(=O)[C@H]1O[C@@H](n2cnc3c(NC(=O)Nc4cccc(Cl)c4)ncnc32)[C@H](O)[C@@H]1O` are 550 nM, 6700 nM, 115 nM, 4.8 and 58.
Turning to `CCNC(=O)[C@H]1OC(n2cnc3c(NC(=O)Nc4ccc(C(F)(F)F)cc4)ncnc32)[C@H](O)[C@@H]1O` (some centres undefined), the Ki amounted to 739 nM at Adenosine receptor A1, 4830 nM at Adenosine receptor A2a and 150 nM at Adenosine receptor A3. Moreover, the values for the Selectivity in assay [1] and in assay [2] were 4.9 and 32, respectively.
In the same order, the values of `CCNC(=O)[C@H]1O[C@@H](n2cnc3c(NC(=O)Nc4ccc(F)cc4)ncnc32)[C@H](O)[C@@H]1O` are 85 nM, 1380 nM, 19 nM, 4.4 and 72.
For `CCNC(=O)[C@H]1O[C@@H](n2cnc3c(NC(=O)Nc4ccc(I)cc4)ncnc32)[C@H](O)[C@@H]1O`, in that order: 64 nM, 561 nM, 101 nM, 0.6 and 5.6.
In the same order, the values of `CCNC(=O)[C@H]1O[C@@H](n2cnc3c(NC(=O)Nc4ccc(C)cc4)ncnc32)[C@H](O)[C@@H]1O` are 124 nM, 351 nM, 32.3 nM, 3.8 and 11.
Turning to `CCNC(=O)[C@H]1O[C@@H](n2cnc3c(NC(=O)Nc4ccccc4C(F)(F)F)ncnc32)[C@H](O)[C@@H]1O`, the Ki was determined as 384 nM at Adenosine receptor A1, 10000 nM at Adenosine receptor A2a and 54 nM on Adenosine receptor A3. In addition, the figures for the Selectivity in assay [1] and in assay [2] were 7.4 and 190, respectively.
In the case of `CCNC(=O)[C@H]1O[C@@H](n2cnc3c(NC(=O)Nc4cccc(I)c4)ncnc32)[C@H](O)[C@@H]1O`, the Ki on Adenosine receptor A2a came to 3940 nM; at Adenosine receptor A3 it was 30 nM. Besides, the Selectivity came to 0.5 in assay [1] and 130 in assay [2].
